From ChEMBL document CHEMBL4270594, “Design, synthesis and pharmacological evaluation of new 3-(1H-benzimidazol-2-yl)quinolin-2(1H)-one derivatives as potential antitumor agents” (Eur J Med Chem, 2018)
The source made the active and inactive calls. No cut-off for these calls is given here.

Key:
NCI-H460 [1] = experiment: Antitumor activity against human NCI-H460 cells xenografted in Balb/c nude mouse assessed as tumor growth inhibition at 50 mg/kg, ip bid for 13 days measured on day 14 post last dose relative to control; assay type: functional; settings: read-out: TGI
In short: (§1)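 SPF BALB/c nude mice carrying NCI-H460 xenografts were randomly grouped and given 25 or 50 mg/kg. Vehicle (5% DMSO in saline, v/v) and cisplatin 2 mg/kg were the controls, n = 6 per group. Tumour volume was followed to give the relative tumour increment rate (T/C, %). Tumours were harvested and weighed on day 14 to give the weight inhibitory rate.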

HepG2 [2] = experiment: Induction of apoptosis in human HepG2 cells transfected with p53 siRNA assessed as late apoptotic cells after 24 hrs by Annexin V-FITC/ propidium iodide staining based flow cytometry (reference value: 7.99 to 8.6%); assay type: functional
HepG2 [3] = experiment: Cell cycle arrest in human HepG2 cells transfected with p53 siRNA assessed as accumulation at G1-phase after 48 hrs by propidium iodide staining based flow cytometry (reference value: 55.48 to 56.24%); assay type: functional
SK-OV-3 = experiment: Cytotoxicity against human SKOV3 cells after 48 hrs by MTT assay; assay type: functional, cell-based; settings: SK-OV-3, 48 h
In short: (§2)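 MTT cytotoxicity assay run against HepG2 and BEL-7404 liver cancer, SK-OV-3 ovarian, NCI-H460 large-cell lung cancer and HL-7702 normal liver cells. 5-fluorouracil and cisplatin served as positive controls. IC50 is given as mean ± SD of three repeat experiments.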

NCI-H460 [4] = experiment: Antitumor activity against human NCI-H460 cells xenografted in Balb/c nude mouse assessed as relative tumor volume increment rate at 50 mg/kg, ip bid for 13 days measured on day 14 post last dose relative to control; assay type: functional; in short: as §1
BEL-7404 tumor cell line = experiment: Cytotoxicity against human Bel7404 cells after 48 hrs by MTT assay; assay type: functional, cell-based; settings: BEL-7404, 48 h; in short: as §2
Mus musculus [5] = experiment: Upregulation of caspase-9 protein expression in tumor tissues of Balb/c nude mouse xenografted with human NCI-H460 cells at 25 to 50 mg/kg, ip bid for 13 days measured on day 14 by Western blot analysis; assay type: functional, organism-based
In short: (§3)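 Tumors from NCI-H460 xenografted BALB/c nude mice (25 or 50 mg/kg, vehicle 5% DMSO in saline) collected at day 14; protein levels in tumor tissue determined by western blot versus vehicle control.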

HepG2 [6] = experiment: Induction of apoptosis in human HepG2 cells transfected with p53 siRNA assessed as necrotic apoptotic cells after 24 hrs by Annexin V-FITC/ propidium iodide staining based flow cytometry (reference value: 15.6 to 15.7%); assay type: functional
Mus musculus [7] = experiment: Effect on caspase-3 protein expression in tumor tissues of Balb/c nude mouse xenografted with human NCI-H460 cells at 25 to 50 mg/kg, ip bid for 13 days measured on day 14 by Western blot analysis; assay type: functional, organism-based
Mus musculus [8] = experiment: Toxicity in Kunming mouse assessed as signs of peritonitis or damage to kidney at 50 mg/kg/day, ip for 14 consecutive days by microscopic method; assay type: organism-based; settings: in vivo
In short: (§4)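 Kunming mice given 50 mg/kg/day ip in 5% v/v DMSO/saline for 14 days; kidney, heart and liver harvested, sectioned for pathology slices and examined microscopically for peritonitis or organ damage versus control mice.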

Mus musculus [9] = experiment: Toxicity in Balb/c nude mouse xenografted with human NCI-H460 cells assessed as change in body weight at 25 to 50 mg/kg, ip bid for 13 days; assay type: organism-based; settings: in vivo, 312 h
In short: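 SPF BALB/c nude mice bearing NCI-H460 xenografts, randomized and given 25 or 50 mg/kg in 5% DMSO/saline vehicle, with cisplatin 2 mg/kg as positive control; body weight tracked over the 13-day treatment; n = 6.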

NCI-H460 [10] = experiment: Antitumor activity against human NCI-H460 cells xenografted in Balb/c nude mouse assessed as induction of necrosis at 25 to 50 mg/kg, ip bid for 13 days measured on day 14 post last dose by hematoxylin and eosin staining based microscopic method; assay type: functional, organism-based
HepG2 [11] = experiment: Cytotoxicity against human HepG2 cells after 48 hrs by MTT assay; assay type: functional, cell-based; settings: HepG2, 48 h; in short: as §2
Mus musculus [12] = experiment: Toxicity in Kunming mouse assessed as signs of peritonitis or damage to liver at 50 mg/kg/day, ip for 14 consecutive days by microscopic method; assay type: organism-based; settings: in vivo; in short: as §4
Mus musculus [13] = experiment: Toxicity in Kunming mouse assessed as signs of peritonitis or damage to heart at 50 mg/kg/day, ip for 14 consecutive days by microscopic method; assay type: organism-based; settings: in vivo; in short: as §4
L02 = experiment: Cytotoxicity against human HL-7702 cells after 48 hrs by MTT assay; assay type: cell-based; settings: L02, 48 h; in short: as §2
Mus musculus [14] = experiment: Upregulation of cytochrome-c expression in tumor tissues of Balb/c nude mouse xenografted with human NCI-H460 cells at 25 to 50 mg/kg, ip bid for 13 days measured on day 14 by Western blot analysis; assay type: functional, organism-based; in short: as §3
NCI-H460 [15] = experiment: Cytotoxicity against human NCI-H460 cells after 48 hrs by MTT assay; assay type: functional, cell-based; settings: NCI-H460, 48 h; in short: as §2
Mus musculus [16] = experiment: Toxicity in Kunming mouse assessed as change in body weight at 50 mg/kg/day, ip for 14 consecutive days measured daily during compound dosing; assay type: organism-based; settings: in vivo
In short: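 Kunming mice dosed intraperitoneally at 50 mg/kg per day for 14 consecutive days, compound dissolved in 5% v/v DMSO/saline; body weight recorded daily as a systemic toxicity parameter against a control group; six mice per group.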

HepG2 [17] = experiment: Induction of apoptosis in human HepG2 cells transfected with p53 siRNA assessed as live cells after 24 hrs by Annexin V-FITC/ propidium iodide staining based flow cytometry (reference value: 69.9 to 70.3%); assay type: functional
HepG2 [18] = experiment: Cell cycle arrest in human HepG2 cells transfected with p53 siRNA assessed as accumulation at S-phase after 48 hrs by propidium iodide staining based flow cytometry (reference value: 20.37 to 22.8%); assay type: functional
Mus musculus [19] = experiment: Downregulation of Bcl2 protein expression in tumor tissues of Balb/c nude mouse xenografted with human NCI-H460 cells at 25 to 50 mg/kg, ip bid for 13 days measured on day 14 by Western blot analysis; assay type: functional, organism-based
NCI-H460 [20] = experiment: Antitumor activity against human NCI-H460 cells xenografted in Balb/c nude mouse assessed as tumor growth inhibition at 25 mg/kg, ip bid for 13 days measured on day 14 post last dose relative to control; assay type: functional; settings: read-out: TGI; in short: as §1
HepG2 [21] = experiment: Cell cycle arrest in human HepG2 cells transfected with p53 siRNA assessed as accumulation at G2-phase after 48 hrs by propidium iodide staining based flow cytometry (reference value: 21.72 to 23.39%); assay type: functional
HepG2 [22] = experiment: Induction of apoptosis in human HepG2 cells transfected with p53 siRNA assessed as early apoptotic cells after 24 hrs by Annexin V-FITC/ propidium iodide staining based flow cytometry (reference value: 5.99 to 6.01%); assay type: functional
NCI-H460 [23] = experiment: Antitumor activity against human NCI-H460 cells xenografted in Balb/c nude mouse assessed as relative tumor volume increment rate at 25 mg/kg, ip bid for 13 days measured on day 14 post last dose relative to control; assay type: functional; in short: as §1
HepG2 [24] = experiment: Upregulation of p21 protein expression in human HepG2 cells at 6 to 10 uM after 12 hrs by Western blot analysis; assay type: functional, cell-based
In short: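 HepG2 cell lysates after compound treatment analyzed by western blot for the target protein, compared with untreated negative control.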

Structure (SMILES) | inhibition in vivo at 50 mg/kg (NCI-H460 [1]) [%] | Activity (HepG2 [2]) [%] | Activity (HepG2 [3]) [%] | IC50 (SK-OV-3) [µM] | T/C (NCI-H460 [4]) [%] | IC50 (BEL-7404 tumor cell line) [µM] | Activity (Mus musculus [5]) | Activity (HepG2 [6]) [%] | Activity (Mus musculus [7]) | Activity (Mus musculus [8]) | Activity (Mus musculus [9]) | Activity (NCI-H460 [10]) | IC50 (HepG2 [11]) [µM] | Activity (Mus musculus [12]) | Activity (Mus musculus [13]) | IC50 (L02) [µM] | Activity (Mus musculus [14]) | IC50 (NCI-H460 [15]) [µM] | Activity (Mus musculus [16]) | Activity (HepG2 [17]) [%] | further results
O=c1[nH]c2cc3c(cc2cc1-c1nc2cc(Cl)ccc2[nH]1)OCO3 | 55.1 | 7.96 | 74.18 | 24.7 | 38.1 | 9.06 | Active | 6.29 | inactive | Non-Toxic | Non-Toxic | Active | 10.6 | Non-Toxic | Non-Toxic | > 100 | Active | 30.4 | Non-Toxic | 74.6 | Activity (HepG2 [18]): 6.86%; Activity (Mus musculus [19]): Active; inhibition in vivo at 25 mg/kg (NCI-H460 [20]): 46.2%; Activity (HepG2 [21]): 18.96%; Activity (HepG2 [22]): 11.2%; T/C (NCI-H460 [23]): 48.8%
O=c1[nH]c2ccccc2cc1-c1nc2cc(Cl)ccc2[nH]1 | 66.9 | 7.62 | 46.86 | 10.5 | 30.7 | 16.5 | Active | 6.08 | inactive | Non-Toxic | Non-Toxic | Active | 8.45 | Non-Toxic | Non-Toxic | > 100 | Active | 14.7 | Non-Toxic | 74.8 | Activity (HepG2 [24]): Active; Activity (HepG2 [18]): 20.84%; Activity (Mus musculus [19]): Active; inhibition in vivo at 25 mg/kg (NCI-H460 [20]): 51.9%; Activity (HepG2 [21]): 32.3%; Activity (HepG2 [22]): 11.5%; T/C (NCI-H460 [23]): 40.6%
